Measurements taken from ChEMBL document CHEMBL3112482, “Nonclassical antifolates, part 5. Benzodiazepine analogs as a new class of DHFR inhibitors: synthesis, antitumor testing and molecular modeling study” (Eur J Med Chem, 2014).

Tests used:
[1] = test system: OVCAR-8; assay: Growth inhibition of human OVCAR8 cells at 10 uM after 48 hrs; assay type: functional; conditions: OVCAR-8, 48 h, read-out: GI
How it was run: (§1)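 Single-dose primary screen in the NCI 60 human tumour cell line panel, run at the NCI facility. The panel covers nine subpanels: leukaemia, non-small cell lung, colon, CNS, melanoma, ovarian, renal, prostate and breast. Read-out was percent growth of treated cells, shown as a mean graph and reported as percent growth inhibition.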

[2] = Growth inhibition of human OVCAR4 cells at 10 uM after 48 hrs; assay type: functional; conditions: OVCAR-4, 48 h, read-out: GI; how it was run: as §1
[3] = test system: MDA-MB-231; assay: Growth inhibition of human MDA-MB-231 cells at 10 uM after 48 hrs; assay type: functional; conditions: MDA-MB-231, 48 h, read-out: GI; how it was run: as §1
[4] = test system: HL-60(TB); assay: Growth inhibition of human HL-60(TB) cells at 10 uM after 48 hrs; assay type: functional; conditions: HL-60, 48 h, read-out: GI
How it was run: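 NCI 60-cell-line human tumour panel covering nine subpanels (leukaemia, non-small cell lung, colon, CNS, melanoma, ovarian, renal, prostate, breast), run at the NCI facility. Primary screen tested a single dose of each compound. Read-out was percent growth of treated cells versus untreated cells, reported from the mean graph as percentage growth inhibition.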

[5] = test system: LOX IMVI; assay: Growth inhibition of human LOXIMVI cells at 10 uM after 48 hrs; assay type: functional; conditions: read-out: GI; how it was run: as §1
[6] = test system: SR; assay: Growth inhibition of human SR cells at 10 uM after 48 hrs; assay type: functional; conditions: read-out: GI
How it was run: (§2)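 NCI 60-cell-line disease-oriented human tumor panel, single-dose primary screen at 10 µM. Data given as mean-graph percent growth of treated cells, reported as percent growth inhibition (GI %).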

[7] = Growth inhibition of human OVCAR5 cells at 10 uM after 48 hrs; assay type: functional; conditions: OVCAR-5, 48 h, read-out: GI; how it was run: as §1
[8] = test system: SW-620; assay: Growth inhibition of human SW620 cells at 10 uM after 48 hrs; assay type: functional; conditions: SW-620, 48 h, read-out: GI; how it was run: as §2
[9] = test system: Malme-3M; assay: Growth inhibition of human MALME-3M cells at 10 uM after 48 hrs; assay type: functional; conditions: read-out: GI; how it was run: as §1
[10] = test system: PC-3; assay: Growth inhibition of human PC3 cells at 10 uM after 48 hrs; assay type: functional; conditions: PC-3, 48 h, read-out: GI; how it was run: as §1
[11] = test system: A549; assay: Growth inhibition of human A549 cells at 10 uM after 48 hrs; assay type: functional; conditions: A549, 48 h, read-out: GI; how it was run: as §1
[12] = test system: K562; assay: Growth inhibition of human K562 cells at 10 uM after 48 hrs; assay type: functional; conditions: K562, 48 h, read-out: GI; how it was run: as §1
[13] = test system: NCI-H226; assay: Growth inhibition of human NCI-H226 cells at 10 uM after 48 hrs; assay type: functional; conditions: NCI-H226, 48 h, read-out: GI; how it was run: as §1
[14] = test system: MCF7; assay: Growth inhibition of human MCF7 cells at 10 uM after 48 hrs; assay type: functional; conditions: MCF7, 48 h, read-out: GI; how it was run: as §1
[15] = biological target: T1, Dihydrofolate reductase (Bos taurus, UniProt P00376); assay: Inhibition of bovine liver DHFR measured for every 1 min of 10 mins
T1 sequence (P00376 whole entry): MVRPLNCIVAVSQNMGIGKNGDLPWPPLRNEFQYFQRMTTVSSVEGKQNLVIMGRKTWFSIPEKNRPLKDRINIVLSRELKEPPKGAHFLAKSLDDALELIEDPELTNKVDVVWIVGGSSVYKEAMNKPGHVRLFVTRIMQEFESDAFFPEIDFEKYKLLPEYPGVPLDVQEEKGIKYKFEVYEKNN

[16] = test system: T47D; assay: Growth inhibition of human T47D cells at 10 uM after 48 hrs; assay type: functional; conditions: read-out: GI; how it was run: as §2
[17] = test system: SNB-19; assay: Growth inhibition of human SNB19 cells at 10 uM after 48 hrs; assay type: functional; conditions: SNB-19, 48 h, read-out: GI; how it was run: as §2
[18] = Growth inhibition of human SF539 cells at 10 uM after 48 hrs; assay type: functional; conditions: SF-539, 48 h, read-out: GI; how it was run: as §2
[19] = test system: OVCAR-3; assay: Growth inhibition of human OVCAR3 cells at 10 uM after 48 hrs; assay type: functional; conditions: OVCAR-3, 48 h, read-out: GI; how it was run: as §1
[20] = test system: HOP-62; assay: Growth inhibition of human HOP62 cells at 10 uM after 48 hrs; assay type: functional; conditions: HOP-62, 48 h, read-out: GI; how it was run: as §1
[21] = Growth inhibition of human UO31 cells at 10 uM after 48 hrs; assay type: functional; conditions: UO-31, 48 h, read-out: GI; how it was run: as §2
[22] = Growth inhibition of human Hs 578T cells at 10 uM after 48 hrs; assay type: functional; conditions: read-out: GI; how it was run: as §1
[23] = test system: SK-OV-3; assay: Growth inhibition of human SKOV3 cells at 10 uM after 48 hrs; assay type: functional; conditions: SK-OV-3, 48 h, read-out: GI; how it was run: as §2
[24] = test system: ACHN; assay: Growth inhibition of human ACHN cells at 10 uM after 48 hrs; assay type: functional; conditions: read-out: GI; how it was run: as §1
[25] = Growth inhibition of human NCI-ADR-RES cells at 10 uM after 48 hrs; assay type: functional; conditions: read-out: GI; how it was run: as §1
[26] = test system: MDA-MB-435; assay: Growth inhibition of human MDA-MB-435 cells at 10 uM after 48 hrs; assay type: functional; conditions: MDA-MB-435, 48 h, read-out: GI; how it was run: as §1
[27] = test system: SK-MEL-5; assay: Growth inhibition of human SK-MEL-5 cells at 10 uM after 48 hrs; assay type: functional; conditions: SK-MEL-5, 48 h, read-out: GI; how it was run: as §2
[28] = test system: NCI-H322M; assay: Growth inhibition of human NCI-H322M cells at 10 uM after 48 hrs; assay type: functional; conditions: read-out: GI; how it was run: as §1
[29] = test system: NCI-H23; assay: Growth inhibition of human NCI-H23 cells at 10 uM after 48 hrs; assay type: functional; conditions: NCI-H23, 48 h, read-out: GI; how it was run: as §1
[30] = test system: SNB-75; assay: Growth inhibition of human SNB75 cells at 10 uM after 48 hrs; assay type: functional; conditions: SNB-75, 48 h, read-out: GI; how it was run: as §2
[31] = test system: SF-268; assay: Growth inhibition of human SF268 cells at 10 uM after 48 hrs; assay type: functional; conditions: SF-268, 48 h, read-out: GI; how it was run: as §2
[32] = test system: TK-10; assay: Growth inhibition of human TK10 cells at 10 uM after 48 hrs; assay type: functional; conditions: TK-10, 48 h, read-out: GI; how it was run: as §2
[33] = test system: U-251; assay: Growth inhibition of human U251 cells at 10 uM after 48 hrs; assay type: functional; conditions: U-251, 48 h, read-out: GI; how it was run: as §2
[34] = test system: SK-MEL-28; assay: Growth inhibition of human SK-MEL-28 cells at 10 uM after 48 hrs; assay type: functional; conditions: SK-MEL-28, 48 h, read-out: GI; how it was run: as §2
[35] = test system: SK-MEL-2; assay: Growth inhibition of human SK-MEL-2 cells at 10 uM after 48 hrs; assay type: functional; conditions: SK-MEL-2, 48 h, read-out: GI; how it was run: as §2
[36] = Growth inhibition of human EKVX cells at 10 uM after 48 hrs; assay type: functional; conditions: read-out: GI; how it was run: as §1

SMILES | inhibition of growth at 10 µM [1] [%] | inhibition of growth at 10 µM [2] [%] | inhibition of growth at 10 µM [3] [%] | inhibition of growth at 10 µM [4] [%] | inhibition of growth at 10 µM [5] [%] | inhibition of growth at 10 µM [6] [%] | inhibition of growth at 10 µM [7] [%] | inhibition of growth at 10 µM [8] [%] | inhibition of growth at 10 µM [9] [%] | inhibition of growth at 10 µM [10] [%] | inhibition of growth at 10 µM [11] [%] | inhibition of growth at 10 µM [12] [%] | inhibition of growth at 10 µM [13] [%] | inhibition of growth at 10 µM [14] [%] | IC50 [15] [µM] | inhibition of growth at 10 µM [16] [%] | inhibition of growth at 10 µM [17] [%] | inhibition of growth at 10 µM [18] [%] | inhibition of growth at 10 µM [19] [%] | inhibition of growth at 10 µM [20] [%] | other results
COc1ccc(/C=C2\CCCc3c2nc(N)nc3-c2ccc(OC)cc2)cc1 | < 30 | < 30 | < 30 | 32.2 | < 30 | < 30 | < 30 | < 30 | < 30 | < 30 | < 30 | < 30 | < 30 | < 30 | 18 | < 30 | < 30 | < 30 | < 30 | < 30 | inhibition of growth at 10 µM [21]: < 30%; inhibition of growth at 10 µM [22]: < 30%; inhibition of growth at 10 µM [23]: < 30%; inhibition of growth at 10 µM [24]: < 30%; inhibition of growth at 10 µM [25]: < 30%; inhibition of growth at 10 µM [26]: < 30%; inhibition of growth at 10 µM [27]: 43.8%; inhibition of growth at 10 µM [28]: < 30%; inhibition of growth at 10 µM [29]: < 30%; inhibition of growth at 10 µM [30]: < 30%; inhibition of growth at 10 µM [31]: < 30%; inhibition of growth at 10 µM [32]: < 30%; inhibition of growth at 10 µM [33]: < 30%; inhibition of growth at 10 µM [34]: < 30%; inhibition of growth at 10 µM [35]: < 30%; inhibition of growth at 10 µM [36]: < 30%
COc1ccc(/C=C2\CCCC3=C(c4ccc(OC)cc4)Nc4ccccc4N=C32)cc1 | < 30 | < 30 | < 30 | < 30 | 42.6 | 46.1 | < 30 | < 30 | < 30 | < 30 | < 30 | 49.1 | < 30 | 44 | 0.6 | < 30 | < 30 | < 30 | < 30 | < 30 | inhibition of growth at 10 µM [21]: < 30%; inhibition of growth at 10 µM [22]: < 30%; inhibition of growth at 10 µM [23]: < 30%; inhibition of growth at 10 µM [24]: < 30%; inhibition of growth at 10 µM [25]: < 30%; inhibition of growth at 10 µM [26]: 86.2%; inhibition of growth at 10 µM [27]: < 30%; inhibition of growth at 10 µM [28]: < 30%; inhibition of growth at 10 µM [29]: < 30%; inhibition of growth at 10 µM [30]: < 30%; inhibition of growth at 10 µM [31]: < 30%; inhibition of growth at 10 µM [32]: < 30%; inhibition of growth at 10 µM [33]: < 30%; inhibition of growth at 10 µM [34]: < 30%; inhibition of growth at 10 µM [35]: < 30%; inhibition of growth at 10 µM [36]: < 30%
